The record followed here is ChEMBL document CHEMBL3351425, “Lactones from Ficus auriculata and their effects on the proliferation function of primary mouse osteoblasts in vitro” (2014).

Holding throughout (format): functional, Osteoblast
A short description of test [1]: Induction of cell proliferation in osteoblasts (unknown origin) at 100 uM after 48 hrs by MTT assay relative to untreated control. In outline: (§1)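 Primary mouse osteoblasts were seeded at 2 × 10^3 cells/well and cultured 24 h, then exposed to compound for 48 h. MTT (5.0 mg/ml) was added for a further 4 h at 37 °C, and formazan was dissolved in DMSO. OD was read at 570 nm. Viability = (OD sample − blank)/(OD untreated control − blank) × 100. The blank was cell-free medium.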

The nature of test [2]: Induction of cell proliferation in osteoblasts (unknown origin) at 1 uM after 48 hrs by MTT assay relative to untreated control. In short, it runs like this:
as §1

Test [3] is described as follows: Induction of cell proliferation in osteoblasts (unknown origin) at 10 uM after 48 hrs by MTT assay relative to untreated control. In short, it runs like this:
as §1

As to `COc1cc(O)cc2c1C(=O)O[C@H](C)CCCCCCC2`, the Activity in test [1] is 51.55%; in test [2] it was 3.45%; in test [3], 14.19%.
For `C[C@@H]1CCCCCCCc2cc(O)cc(O)c2C(=O)O1` the same measures were 19.48%, 1.67% and -4.54%.
Consider `COc1cc(O)cc2c1C(=O)O[C@H](C)CCC(=O)CCCC2`, for which the Activity in test [1] was 3.28%; in test [2], 2.87%; in test [3], -4.29%.
In the case of `COC1=CC(=O)C=C2CCCCC(=O)CC[C@@H](C)OC(=O)[C@@]21O`, the results for the Activity in test [1], in test [2] and in test [3] were 19.62%, 12.54% and 10.92%, respectively.
In the same order, the values of `COC1=CC(=O)C=C2CCCC(=O)CCC[C@@H](C)OC(=O)[C@@]21O` are 2.61%, 10% and 8.94%.
For `COC1=CC(=O)C=C2CCCCCCC[C@@H](C)OC(=O)[C@@]21O` the same measures were -68.32%, -7.91% and -43.92%.
For `COc1cc(O)cc2c1C(=O)O[C@H](C)CC[C@@H](O)CCCC2` the same measures were 2.1%, 3.97% and -6.67%.
Consider `[F-].[Na+]` [SODIUM FLUORIDE], for which the Activity in test [1] amounted to 22.54%; in test [2] it was 12.15%; in test [3] it was 18.76%.
